These results are taken from ChEMBL document CHEMBL1142013, “Tryptamine and homotryptamine-based sulfonamides as potent and selective inhibitors of 15-lipoxygenase” (Bioorg Med Chem Lett, 2005).

For assay [1], the target named is T1, Polyunsaturated fatty acid lipoxygenase ALOX15 (Oryctolagus cuniculus, UniProt P12530).
T1 sequence (P12530 whole entry): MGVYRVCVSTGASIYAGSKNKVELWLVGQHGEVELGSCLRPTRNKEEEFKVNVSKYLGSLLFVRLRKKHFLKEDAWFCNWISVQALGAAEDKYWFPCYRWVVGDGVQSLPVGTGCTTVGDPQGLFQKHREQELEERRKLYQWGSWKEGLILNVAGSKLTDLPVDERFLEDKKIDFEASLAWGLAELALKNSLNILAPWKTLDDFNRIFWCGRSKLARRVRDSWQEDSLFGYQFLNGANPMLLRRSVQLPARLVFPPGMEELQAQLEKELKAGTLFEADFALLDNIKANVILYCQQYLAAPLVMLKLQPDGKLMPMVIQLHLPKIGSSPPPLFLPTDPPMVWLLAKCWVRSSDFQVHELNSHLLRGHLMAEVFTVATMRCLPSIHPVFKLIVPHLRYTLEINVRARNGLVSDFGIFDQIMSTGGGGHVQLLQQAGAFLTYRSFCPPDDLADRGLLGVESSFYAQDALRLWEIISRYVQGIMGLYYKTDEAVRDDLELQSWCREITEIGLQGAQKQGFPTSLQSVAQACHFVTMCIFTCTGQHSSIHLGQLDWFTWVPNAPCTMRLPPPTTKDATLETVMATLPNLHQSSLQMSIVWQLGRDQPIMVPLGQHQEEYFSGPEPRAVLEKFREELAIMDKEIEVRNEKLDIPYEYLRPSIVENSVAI
Briefly: Inhibitory concentration against rabbit reticulocyte 15-lipoxygenase with substrate arachidonic acid. Put shortly: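 Purified rabbit reticulocyte 15-LO, isolated from phenylhydrazine-treated rabbits, with arachidonic acid as the substrate. IC50 comes from a colorimetric read-out in which the 15-HPETE product oxidizes Fe²⁺ under mildly acidic conditions. Many values were also verified by the spectrophotometric diene-formation rate (A₂₃₄).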

Assay [2] has as its target T1, Polyunsaturated fatty acid lipoxygenase ALOX15. As to the kind of experiment: Inhibitory concentration against isolated rabbit reticulocyte 15-lipoxygenase measured in the presence of linoleic acid. The method, boiled down: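 15-LO was purified from reticulocytes of phenylhydrazine-treated rabbits. Linoleic acid was the substrate. In a colorimetric assay, the 13-HPODE product oxidizes Fe²⁺ under mildly acidic conditions, and IC50 is derived from this. Many values were also checked spectrophotometrically by the rate of diene formation (A₂₃₄).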

Bounds are passed on as bounds.

On to `CC(C)c1ccc(-c2ccc(S(=O)(=O)NCCc3c[nH]c4ccccc34)cc2)cc1`, for which the IC50 is 140 nM in assay [1] and 280 nM in assay [2].
As for `Cc1ccccc1-c1ccc(S(=O)(=O)NCCc2c[nH]c3ccccc23)cc1`, the IC50 in assay [1] is 460 nM; in assay [2], 920 nM.
The matching figures for `O=S(=O)(NCCc1c(-c2cc3ccccc3o2)[nH]c2ccccc12)c1ccc(Br)cc1`: 161 nM and 30 nM.
The matching figures for `CC(C)Cc1ccc(-c2ccc(S(=O)(=O)NCCc3c[nH]c4ccccc34)cc2)cc1`: 170 nM and 910 nM.
For `CCCCCc1ccc(S(=O)(=O)NCCc2c(-c3cnc4ccccc4c3)[nH]c3ccccc23)cc1` the same measures were 50 nM and 13 nM.
As for `CCCc1ccc(S(=O)(=O)NCCc2c[nH]c3ccccc23)cc1`, the IC50 in assay [1] turned out to be 3200 nM; in assay [2], 3130 nM.
For the compound `CCCCCc1ccc(S(=O)(=O)NCCc2c(-c3ccc(C(F)(F)F)cc3)[nH]c3ccccc23)cc1`, the IC50 in assay [1] came to 132 nM; in assay [2], 11 nM.
Compound `CCCCCc1ccc(S(=O)(=O)NCCc2c[nH]c3ccc(C)cc23)cc1` registered an IC50 in assay [1] of 3900 nM.
Regarding `O=C(NC1CCCCC1)c1ccc(S(=O)(=O)NCCc2c(-c3cc4ccccc4o3)[nH]c3ccccc23)cc1`, the figures for the IC50 in assay [1] and in assay [2] were 34 nM and 12 nM, respectively.
In turn, `CCCCCc1ccc(S(=O)(=O)NCCc2c[nH]c3cc(F)ccc23)cc1` returned a 50% inhibitory concentration (IC50) in assay [1] of 2900 nM.
Regarding `CCc1ccc(S(=O)(=O)NCCc2c[nH]c3ccccc23)cc1`, the 50% inhibitory concentration (IC50) in assay [1] and in assay [2] was more than 10000 nM throughout.
Consider `CCCCNC(=O)c1ccc(S(=O)(=O)NCCc2c(-c3cc4ccccc4o3)[nH]c3ccccc23)cc1`, for which the IC50 in assay [1] turned out to be 112 nM; in assay [2], 42 nM.
As for `COc1ccc(-c2ccc(S(=O)(=O)NCCc3c[nH]c4ccccc34)cc2)cc1`, the IC50 turned out to be 1090 nM in assay [1] and 1500 nM in assay [2].
The matching figures for `COc1ccc(-c2[nH]c3ccccc3c2CCNS(=O)(=O)c2ccc(C)cc2)cc1`: 780 nM and 110 nM.
The matching figures for `CCCCc1ccc(-c2ccc(S(=O)(=O)NCCc3c[nH]c4ccccc34)cc2)cc1`: 200 nM and 530 nM.
The matching figures for `COc1ccc(-c2[nH]c3ccccc3c2CCNS(=O)(=O)c2ccc(-c3ccccc3)cc2)cc1`: 247 nM and 27 nM.
Turning to `CCCCCc1ccc(S(=O)(=O)NCCc2c(-c3ccc(OCC)cc3)[nH]c3ccccc23)cc1`, the concentration for half-maximal inhibition (IC50) was 39 nM in assay [1] and 11 nM in assay [2].
Compound `CCCCCc1ccc(S(=O)(=O)NCCc2c[nH]c3ccc(F)cc23)cc1` showed an IC50 in assay [1] of 6300 nM.
`Cc1ccc(-c2ccc(S(=O)(=O)NCCc3c[nH]c4ccccc34)cc2)cc1`: the IC50 in assay [1] was 470 nM.
For the compound `CCCCCc1ccc(S(=O)(=O)NCCc2c[nH]c3cc(C(=O)O)ccc23)cc1`, the half-inhibitory concentration (IC50) in assay [1] was more than 30000 nM; in assay [2], 24000 nM.
For `CCCCCc1ccc(S(=O)(=O)NCCc2c[nH]c3ccccc23)cc1` the same measures were 1020 nM and 420 nM.
For `CN(C)CCN(C)C(=O)c1ccc(S(=O)(=O)NCCc2c(-c3cc4ccccc4o3)[nH]c3ccccc23)cc1` the same measures were 382 nM and 76 nM.
The matching figures for `Cc1ccc(S(=O)(=O)NCCc2c[nH]c3ccccc23)cc1`: more than 10000 nM and more than 10000 nM.
For `CCCCCc1ccc(S(=O)(=O)NCCc2c[nH]c3ccc(-c4ccc[nH]4)cc23)cc1`, the concentration for half-maximal inhibition (IC50) in assay [2] was determined as 780 nM.
For `CCCCCc1ccc(S(=O)(=O)N(C)CCc2c[nH]c3ccccc23)cc1`, the IC50 in assay [2] was more than 10000 nM.
With `CCCCCc1ccc(S(=O)(=O)NCCc2c(-c3cc4ccccc4o3)n(C)c3ccccc23)cc1`, the IC50 worked out at 1420 nM in assay [1] and 143 nM in assay [2].
On to `CCCCCc1ccc(S(=O)(=O)NC(C)Cc2c[nH]c3ccccc23)cc1` (stereo unspecified), for which the IC50 in assay [2] was found to be 1600 nM.
Turning to `CCCCCc1ccc(S(=O)(=O)NCCc2c[nH]c3c(C)cccc23)cc1`, in assay [1], half-maximal inhibition (IC50) required 3300 nM.
For the compound `CN(C)c1cccc2c(S(=O)(=O)NCCc3c[nH]c4ccccc34)cccc12`, the IC50 in assay [2] stood at 3730 nM.
Take `CCCCCc1ccc(S(=O)(=O)N2CCC(c3c[nH]c4ccccc34)C2)cc1` (stereo unspecified): in assay [2], the IC50 was more than 10000 nM.
Consider `CCCCc1ccc(S(=O)(=O)NCCc2c[nH]c3ccccc23)cc1`, for which the IC50 in assay [1] was 4000 nM; in assay [2] it was 3070 nM.
The matching figures for `Cc1cccc(-c2ccc(S(=O)(=O)NCCc3c[nH]c4ccccc34)cc2)c1`: 320 nM and 450 nM.
As to `O=C(Nc1ccccc1)c1ccc(S(=O)(=O)NCCc2c(-c3cc4ccccc4o3)[nH]c3ccccc23)cc1`, the IC50 in assay [1] is 51 nM; in assay [2] it was 15 nM.
The matching figures for `CC(C)(C)c1ccc(-c2ccc(S(=O)(=O)NCCc3c[nH]c4ccccc34)cc2)cc1`: 230 nM and 270 nM.
For `CCCCCc1ccc(S(=O)(=O)NCCc2c(-c3cc(OC)ccc3OC)[nH]c3ccccc23)cc1` the same measures were 132 nM and 28 nM.
For `COc1ccc(NC(=O)c2ccc(S(=O)(=O)NCCc3c(-c4cc5ccccc5o4)[nH]c4ccccc34)cc2)cc1` the same measures were 26 nM and 11 nM.
Turning to `CCCCCc1ccc(S(=O)(=O)NCCc2c(-c3cccc(C)c3)[nH]c3ccccc23)cc1`, the results for the IC50 in assay [1] and in assay [2] were 58 nM and 25 nM, respectively.
For `CCc1ccc(-c2ccc(S(=O)(=O)NCCc3c[nH]c4ccccc34)cc2)cc1` the same measures were 470 nM and 260 nM.
For `CCCCCc1ccc(S(=O)(=O)NCCc2c[nH]c3cc(C(=O)OC)ccc23)cc1`, the IC50 in assay [1] was 472 nM; in assay [2], 236 nM.
The matching figures for `CCCCCc1ccc(S(=O)(=O)NCCc2c(-c3ccc4oc5ccccc5c4c3)[nH]c3ccccc23)cc1`: 71 nM and 10 nM.
Take `CN(CCO)C(=O)c1ccc(S(=O)(=O)NCCc2c(-c3cc4ccccc4o3)[nH]c3ccccc23)cc1`: the IC50 stood at 4050 nM in assay [1] and 440 nM in assay [2].
The matching figures for `O=S(=O)(NCCCc1c(-c2cc3ccccc3o2)[nH]c2ccccc12)c1ccc(-c2ccccc2)cc1`: 17 nM and 8 nM.
`COc1ccc(-c2[nH]c3ccccc3c2CCNS(=O)(=O)c2ccc(C(=O)O)cc2)cc1`: in assay [2], the IC50 was more than 10000 nM.
Consider `O=S(=O)(NCCc1c(-c2cc3ccccc3o2)[nH]c2ccccc12)c1ccc(-c2ccncc2)cc1`, for which the IC50 turned out to be 179 nM in assay [1] and 47 nM in assay [2].
The matching figures for `O=S(=O)(NCCc1c[nH]c2ccccc12)c1ccc(-c2ccccc2)cc1`: 4200 nM and 3400 nM.
On to `CCCCc1ccc(S(=O)(=O)NCCc2c(-c3ccc(OC)cc3)[nH]c3ccccc23)cc1`, for which, in assay [2], the half-inhibitory concentration (IC50) came out at 110 nM.
Still for that read-out and setting: next, `CC1=C(CC/C(C)=C/CC/C(C)=C/Cc2cc(O)ccc2O)C(C)(C)CCC1` [JASPAQUINOL]: 300 nM.

As usually defined, the IC50 is the point on the concentration scale where inhibition reaches its midpoint.
